System: Fibroblast
Assay: Multiplex assay against human fibroblast
Type: toxicity, cell-based
In short: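 With compound added, live cells were imaged on a CQ1 microscope at 37°C and 5% CO2; staining with Hoechst33342, BioTracker Green Microtubule Cytoskeleton Dye, MitoTracker Red and Annexin V Alexa Fluor 680 had been done at seeding. The CellPathfinder machine-learning gating scheme split cells into Hoechst high-intensity objects or normal cells, normal cells into healthy, pyknosed or fragmented nuclei, and pyknosed cells into mitotic or apoptotic. The tubulin, mitochondrial-mass and membrane-permeability phenotypes are per cents of healthy-nucleus cells.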

[1] = 12 h, 1 µM, compound concentration 1 uM, replicate 1
[2] = 12 h, 1 µM, compound concentration 1 uM, replicate 2
[3] = 12 h, 10 µM, compound concentration 10 uM, replicate 1
[4] = 12 h, 10 µM, compound concentration 10 uM, replicate 2
[5] = 24 h, 1 µM, compound concentration 1 uM, replicate 1
[6] = 24 h, 1 µM, compound concentration 1 uM, replicate 2
[7] = 24 h, 10 µM, compound concentration 10 uM, replicate 1
[8] = 24 h, 10 µM, compound concentration 10 uM, replicate 2
[9] = 48 h, 1 µM, compound concentration 1 uM, replicate 1
[10] = 48 h, 1 µM, compound concentration 1 uM, replicate 2
[11] = 48 h, 10 µM, compound concentration 10 uM, replicate 1
[12] = 48 h, 10 µM, compound concentration 10 uM, replicate 2

O=C(CCCc1ccccc1)Nc1nc2ccccc2c(=O)s1
Population Apoptotic (%) [1]: 58% | Population Fragmented Nuclei (%) [1]: 9% | Population Healthy Nuclei (%) [1]: 66% | Population Hoechst High Intensity Objects (%) [1]: 2% | Population Membrane Permeable-Phenotype (%) [1]: 0% | Population Mitochondria Different-Phenotype (%) [1]: 4% | Population Mitotic Cells (%) [1]: 41% | Population Normal (%) [1]: 97% | Population Pyknosed Nuclei (%) [1]: 23% | Population Tubulin-Different-Phenotype (%) [1]: 34% | Total Cell Count [1]: 127 | Population Apoptotic (%) [2]: 34% | Population Fragmented Nuclei (%) [2]: 19% | Population Healthy Nuclei (%) [2]: 49% | Population Hoechst High Intensity Objects (%) [2]: 3% | Population Membrane Permeable-Phenotype (%) [2]: 9% | Population Mitochondria Different-Phenotype (%) [2]: 7% | Population Mitotic Cells (%) [2]: 65% | Population Normal (%) [2]: 96% | Population Pyknosed Nuclei (%) [2]: 31% | Population Tubulin-Different-Phenotype (%) [2]: 35% | Total Cell Count [2]: 135 | Population Apoptotic (%) [3]: 51% | Population Fragmented Nuclei (%) [3]: 21% | Population Healthy Nuclei (%) [3]: 58% | Population Hoechst High Intensity Objects (%) [3]: 2% | Population Membrane Permeable-Phenotype (%) [3]: 1% | Population Mitochondria Different-Phenotype (%) [3]: 4% | Population Mitotic Cells (%) [3]: 48% | Population Normal (%) [3]: 97% | Population Pyknosed Nuclei (%) [3]: 20% | Population Tubulin-Different-Phenotype (%) [3]: 28% | Total Cell Count [3]: 147 | Population Apoptotic (%) [4]: 31% | Population Fragmented Nuclei (%) [4]: 26% | Population Healthy Nuclei (%) [4]: 38% | Population Hoechst High Intensity Objects (%) [4]: 12% | Population Membrane Permeable-Phenotype (%) [4]: 13% | Population Mitochondria Different-Phenotype (%) [4]: 17% | Population Mitotic Cells (%) [4]: 68% | Population Normal (%) [4]: 87% | Population Pyknosed Nuclei (%) [4]: 35% | Population Tubulin-Different-Phenotype (%) [4]: 48% | Total Cell Count [4]: 133 | Population Apoptotic (%) [5]: 50% | Population Fragmented Nuclei (%) [5]: 13% | Population Healthy Nuclei (%) [5]: 68% | Population Hoechst High Intensity Objects (%) [5]: 2% | Population Membrane Permeable-Phenotype (%) [5]: 0% | Population Mitochondria Different-Phenotype (%) [5]: 5% | Population Mitotic Cells (%) [5]: 50% | Population Normal (%) [5]: 97% | Population Pyknosed Nuclei (%) [5]: 18% | Population Tubulin-Different-Phenotype (%) [5]: 20% | Total Cell Count [5]: 147 | Population Apoptotic (%) [6]: 42% | Population Fragmented Nuclei (%) [6]: 21% | Population Healthy Nuclei (%) [6]: 51% | Population Hoechst High Intensity Objects (%) [6]: 5% | Population Membrane Permeable-Phenotype (%) [6]: 4% | Population Mitochondria Different-Phenotype (%) [6]: 4% | Population Mitotic Cells (%) [6]: 57% | Population Normal (%) [6]: 94% | Population Pyknosed Nuclei (%) [6]: 26% | Population Tubulin-Different-Phenotype (%) [6]: 35% | Total Cell Count [6]: 131 | Population Apoptotic (%) [7]: 46% | Population Fragmented Nuclei (%) [7]: 19% | Population Healthy Nuclei (%) [7]: 60% | Population Hoechst High Intensity Objects (%) [7]: 5% | Population Membrane Permeable-Phenotype (%) [7]: 0% | Population Mitochondria Different-Phenotype (%) [7]: 3% | Population Mitotic Cells (%) [7]: 53% | Population Normal (%) [7]: 94% | Population Pyknosed Nuclei (%) [7]: 20% | Population Tubulin-Different-Phenotype (%) [7]: 15% | Total Cell Count [7]: 135 | Population Apoptotic (%) [8]: 53% | Population Fragmented Nuclei (%) [8]: 34% | Population Healthy Nuclei (%) [8]: 39% | Population Membrane Permeable-Phenotype (%) [8]: 18% | Population Mitochondria Different-Phenotype (%) [8]: 14% | Population Mitotic Cells (%) [8]: 46% | Population Pyknosed Nuclei (%) [8]: 25% | Population Tubulin-Different-Phenotype (%) [8]: 62% | Total Cell Count [8]: 134 | Population Apoptotic (%) [9]: 59% | Population Fragmented Nuclei (%) [9]: 13% | Population Healthy Nuclei (%) [9]: 66% | Population Hoechst High Intensity Objects (%) [9]: 5% | Population Membrane Permeable-Phenotype (%) [9]: 1% | Population Mitochondria Different-Phenotype (%) [9]: 1% | Population Mitotic Cells (%) [9]: 40% | Population Normal (%) [9]: 94% | Population Pyknosed Nuclei (%) [9]: 19% | Population Tubulin-Different-Phenotype (%) [9]: 32% | Total Cell Count [9]: 146 | Population Apoptotic (%) [10]: 42% | Population Fragmented Nuclei (%) [10]: 26% | Population Healthy Nuclei (%) [10]: 58% | Population Hoechst High Intensity Objects (%) [10]: 2% | Population Membrane Permeable-Phenotype (%) [10]: 4% | Population Mitochondria Different-Phenotype (%) [10]: 6% | Population Mitotic Cells (%) [10]: 57% | Population Normal (%) [10]: 97% | Population Pyknosed Nuclei (%) [10]: 15% | Population Tubulin-Different-Phenotype (%) [10]: 50% | Total Cell Count [10]: 127 | Population Apoptotic (%) [11]: 58% | Population Fragmented Nuclei (%) [11]: 19% | Population Healthy Nuclei (%) [11]: 58% | Population Hoechst High Intensity Objects (%) [11]: 2% | Population Membrane Permeable-Phenotype (%) [11]: 1% | Population Mitochondria Different-Phenotype (%) [11]: 2% | Population Mitotic Cells (%) [11]: 41% | Population Normal (%) [11]: 97% | Population Pyknosed Nuclei (%) [11]: 22% | Population Tubulin-Different-Phenotype (%) [11]: 26% | Total Cell Count [11]: 143 | Population Apoptotic (%) [12]: 77% | Population Fragmented Nuclei (%) [12]: 40% | Population Healthy Nuclei (%) [12]: 43% | Population Hoechst High Intensity Objects (%) [12]: 5% | Population Membrane Permeable-Phenotype (%) [12]: 10% | Population Mitochondria Different-Phenotype (%) [12]: 14% | Population Mitotic Cells (%) [12]: 22% | Population Normal (%) [12]: 94% | Population Pyknosed Nuclei (%) [12]: 16% | Population Tubulin-Different-Phenotype (%) [12]: 73% | Total Cell Count [12]: 119
